Legend:
[1] = molecular target: T1, Metabotropic glutamate receptor 1 (Homo sapiens, UniProt Q13255); assay: Inhibition of Quisqualate-Induced PI Hydrolysis measured in CHO Metabotropic glutamate receptor 1 Expressing Cells; format: functional
Outline: (§1)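 Human mGlu1b receptor, cloned and stably expressed in CHO cells. Inhibition of quisqualate-stimulated phosphoinositol hydrolysis. Each data point is a triplicate measurement from at least three independent experiments, given as mean ± SEM. Four-parameter logistic fit of concentration–response curves gives IC50 with 95% confidence intervals. Highest concentration tested was 30 µM, or 100 µM where solubility allowed.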
Target sequence in this assay (Q13255 whole entry): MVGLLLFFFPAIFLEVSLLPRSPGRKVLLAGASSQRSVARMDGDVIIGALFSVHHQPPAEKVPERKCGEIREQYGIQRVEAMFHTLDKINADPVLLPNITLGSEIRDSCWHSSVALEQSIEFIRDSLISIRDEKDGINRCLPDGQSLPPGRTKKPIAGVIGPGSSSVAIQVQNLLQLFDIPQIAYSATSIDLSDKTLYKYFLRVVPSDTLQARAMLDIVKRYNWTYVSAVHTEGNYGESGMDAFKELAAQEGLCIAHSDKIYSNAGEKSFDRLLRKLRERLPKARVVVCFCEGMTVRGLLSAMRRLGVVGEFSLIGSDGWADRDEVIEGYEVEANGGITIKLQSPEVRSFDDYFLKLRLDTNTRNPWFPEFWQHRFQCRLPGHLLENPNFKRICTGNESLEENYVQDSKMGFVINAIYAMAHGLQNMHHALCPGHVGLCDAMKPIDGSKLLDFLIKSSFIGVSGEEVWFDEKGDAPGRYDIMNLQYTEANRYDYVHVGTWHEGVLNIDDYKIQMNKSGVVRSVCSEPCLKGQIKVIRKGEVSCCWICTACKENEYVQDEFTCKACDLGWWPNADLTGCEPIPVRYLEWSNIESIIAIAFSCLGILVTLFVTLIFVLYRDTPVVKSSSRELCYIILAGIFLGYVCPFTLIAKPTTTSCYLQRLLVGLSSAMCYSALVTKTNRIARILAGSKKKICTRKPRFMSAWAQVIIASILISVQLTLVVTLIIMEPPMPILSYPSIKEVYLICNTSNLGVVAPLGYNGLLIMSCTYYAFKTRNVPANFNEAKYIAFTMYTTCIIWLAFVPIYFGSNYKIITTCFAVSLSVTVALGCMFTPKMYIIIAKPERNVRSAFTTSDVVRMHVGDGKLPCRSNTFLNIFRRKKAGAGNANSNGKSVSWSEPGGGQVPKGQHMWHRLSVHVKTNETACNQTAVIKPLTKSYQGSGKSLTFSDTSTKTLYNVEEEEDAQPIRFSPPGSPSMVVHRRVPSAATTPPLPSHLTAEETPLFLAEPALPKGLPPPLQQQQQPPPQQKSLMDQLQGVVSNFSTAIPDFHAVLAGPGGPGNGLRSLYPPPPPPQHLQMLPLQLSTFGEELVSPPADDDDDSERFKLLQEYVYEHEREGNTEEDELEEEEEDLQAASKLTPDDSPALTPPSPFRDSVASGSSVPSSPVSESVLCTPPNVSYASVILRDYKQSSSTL

[2] = molecular target: T1, Metabotropic glutamate receptor 1; assay: Inhibition of Quisqualate-Induced PI Hydrolysis measured in CHO Metabotropic glutamate receptor 1 Expressing Cells at a concentration of 30 uM; ne means No effect; format: functional; outline: as §1
Target sequence in this assay (Q13255 whole entry): as above

[3] = molecular target: T1, Metabotropic glutamate receptor 1; details: CHO; 100 uM
Target sequence in this assay (Q13255 19-1194 limits assumed): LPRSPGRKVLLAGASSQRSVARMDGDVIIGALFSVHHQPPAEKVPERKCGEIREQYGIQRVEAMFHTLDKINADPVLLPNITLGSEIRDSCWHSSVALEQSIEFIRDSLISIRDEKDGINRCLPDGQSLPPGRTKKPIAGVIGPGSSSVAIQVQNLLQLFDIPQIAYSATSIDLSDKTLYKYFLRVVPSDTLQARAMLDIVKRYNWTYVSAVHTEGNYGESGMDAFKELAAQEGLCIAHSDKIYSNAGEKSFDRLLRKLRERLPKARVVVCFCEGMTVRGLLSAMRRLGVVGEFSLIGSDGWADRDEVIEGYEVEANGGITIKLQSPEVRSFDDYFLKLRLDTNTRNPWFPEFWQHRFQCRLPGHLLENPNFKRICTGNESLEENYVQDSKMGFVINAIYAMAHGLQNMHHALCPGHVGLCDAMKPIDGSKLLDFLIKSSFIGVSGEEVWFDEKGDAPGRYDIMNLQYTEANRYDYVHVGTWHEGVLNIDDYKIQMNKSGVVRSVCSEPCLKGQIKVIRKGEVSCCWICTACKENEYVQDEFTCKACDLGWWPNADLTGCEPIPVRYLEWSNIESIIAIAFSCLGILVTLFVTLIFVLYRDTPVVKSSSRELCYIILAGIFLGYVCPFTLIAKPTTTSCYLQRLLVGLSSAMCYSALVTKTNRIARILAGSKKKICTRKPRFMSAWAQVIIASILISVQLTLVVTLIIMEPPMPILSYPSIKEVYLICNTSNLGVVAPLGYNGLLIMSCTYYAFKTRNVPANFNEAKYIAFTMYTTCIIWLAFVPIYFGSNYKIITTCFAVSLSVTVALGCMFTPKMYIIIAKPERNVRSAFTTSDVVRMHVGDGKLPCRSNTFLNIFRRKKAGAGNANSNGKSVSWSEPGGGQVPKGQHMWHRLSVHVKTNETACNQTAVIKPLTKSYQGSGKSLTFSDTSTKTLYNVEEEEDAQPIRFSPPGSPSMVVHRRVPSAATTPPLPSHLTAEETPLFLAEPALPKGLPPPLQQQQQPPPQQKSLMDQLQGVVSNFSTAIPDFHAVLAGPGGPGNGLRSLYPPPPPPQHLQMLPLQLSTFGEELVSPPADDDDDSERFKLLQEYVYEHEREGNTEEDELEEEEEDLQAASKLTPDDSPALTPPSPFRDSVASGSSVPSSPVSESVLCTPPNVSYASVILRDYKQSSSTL

Row | Compound | IC50 [1] [nM] | IC50 [2] | inhibition [3] [%]
1 | CCOC(=O)[C@]12C[C@H]1/C(=N\O)c1ccccc1O2 | 1500 |  | 
2 | CCOC(=O)[C@@]12CC1/C(=N\O)c1ccccc1O2 (stereo partly drawn) |  | Not Active | 53
3 | CCOC(=O)C12CC1/C(=N\O)c1ccccc1O2 (racemic) | 3400 |  | 
4 | COC(=O)[C@H](Cc1ccccc1)NC(=O)C12CC1/C(=N\O)c1ccccc1O2 (mixture of isomers) | 1200 |  | 
5 | COC(=O)[C@@H](Cc1ccccc1)NC(=O)C12CC1/C(=N\O)c1ccccc1O2 (mixture of isomers) | 1400 |  | 
6 | COC(=O)[C@@H](Cc1ccccc1)NC(=O)[C@@]12C[C@@H]1/C(=N\O)c1ccccc1O2 |  | Not Active | 
7 | COC(=O)[C@H](Cc1ccccc1)NC(=O)[C@]12C[C@H]1/C(=N\O)c1ccccc1O2 | 430 |  | 

— ChEMBL document CHEMBL1133522, “Chiral resolution, pharmacological characterization, and receptor docking of the noncompetitive mGlu1 receptor antagonist (+/-)-2-hydroxyimino- 1a, 2-dihydro-1H-7-oxacyclopropa[b]naphthalene-7a-carboxylic acid ethyl ester” (J Med Chem, 2000)
